Sampled rows, rich in hits. Any-hit rate of the full collection: about 3.7%.
Dynein transport: blocks dynein driven cargo transport along microtubules | hit rate 0.47% among 220,000 | 3617.4 mouse cells, GR-EGFP nuclear translocation imaging; test concentration mostly 20 µM; stimulated with dexamethasone, 1 µM; stronger effect = lower value | z-score, hits read low;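 active = plate z-score of nuclear minus cytoplasmic receptor signal below a set negative limit, without overly bright fluorescence or cell loss, cut at about -3.5 in these data, passing the limit was not always enough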;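 also: z-score of nuclear minus cytoplasmic ring GR-EGFP intensity difference per well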
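Buffer or medium: tetracycline-free induction medium containing charcoal-stripped FBS / Reagent: dexamethasone agonist, 1.0 µM final, for 30 min / Technique: automated 10x imaging of fixed Hoechst-stained cells / Times: induction 48 h, compound 1 h, agonist 30 min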
UPR XBP1 act: activators of adaptive arm of unfolded protein response (XBP1); CHO-XBP1 luciferase reporter, IRE1-XBP1 UPR activation, luminescence; percent of tunicamycin response, DMSO as zero; activation, % at 20 µM; hit rate 0.33% among 330,000; AID 463104;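 active = versus positive control, 20 µM dose yields 30% or more activation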;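 also: 100% = tunicamycin at 10 µg/mL and 0% = DMSO only wells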
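Assay system: IRE1-XBP1 luciferase reporter CHO line. Input: 1000 cells/well. Buffer or medium: F12 with 10% serum. Doses: 20 µM, 1% DMSO. Times: overnight seeding at 37 °C, 6 h compound treatment at 37 °C. Technique: Steady-Glo luciferase glow luminescence, 10 min after reagent addition.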
Mdm2 MdmX PPI: disrupts the human Mdm2-MdmX interaction; O15151+Q00987; SaOS-2 split-luciferase Mdm2/MdmX complementation, luminescence; inhibition, % at 8 µM; hit rate 3% among 330,000;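 active = inhibition of at least 50% at 8 µM in the primary screen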
Mdm2 ligase inh: Mdm2 E3 ligase (human) inhibition; hit rate 0.11% among 210,000; cell-based MDM2 ubiquitination luciferase reporter, 2 h; 0 = plate control, 100 = twice control, blank-subtracted; Q00987; signal enhancement, % at 5 µM;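 active = signal enhancement of 30% or more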;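 also: luminescence tracks abundance of the self-degrading MDM2-luciferase fusion protein; higher signal means inhibition of MDM2 E3 ligase activity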
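Test system: mammalian cells stably expressing self-ubiquitinating, self-degrading MDM2 E3–luciferase fusion; Amount: 2000 cells in each well; Medium: DMEM; Schedule: 4 h settle plus 2 h compound, 37 °C; Technique: SteadyLite luciferase luminescence after 15 min room-temperature reagent incubation; Benchmarks: plate control and blank wells.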
Beta2AR agonist: activates human beta-2 adrenergic receptor causing internalization; P07550; Am2.2-beta2AR cells, FAP receptor internalization, flow cytometry; response, % (concentration not given with the values); hit rate 0.43% among 340,000;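 active = response above a set limit, near 3 SD of response in nonfluorescent compounds, cut at about 42% in these data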
Target sequence (P07550 whole entry, looked up): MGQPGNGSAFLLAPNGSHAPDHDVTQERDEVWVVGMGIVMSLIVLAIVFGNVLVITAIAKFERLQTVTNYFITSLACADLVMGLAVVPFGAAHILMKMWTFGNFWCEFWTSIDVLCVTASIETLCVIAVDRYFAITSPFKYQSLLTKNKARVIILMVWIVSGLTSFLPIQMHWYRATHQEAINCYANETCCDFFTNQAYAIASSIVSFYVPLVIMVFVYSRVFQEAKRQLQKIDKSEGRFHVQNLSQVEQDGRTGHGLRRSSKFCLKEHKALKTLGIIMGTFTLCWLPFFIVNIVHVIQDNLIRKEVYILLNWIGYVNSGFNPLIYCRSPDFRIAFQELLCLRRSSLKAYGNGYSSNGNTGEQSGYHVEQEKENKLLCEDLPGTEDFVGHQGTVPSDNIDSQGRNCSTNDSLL
CHOP UPR activ: activators of apoptotic arm of unfolded protein response (CHOP) | CHO-CHOP luciferase reporter, UPR activation, luminescence; percent of tunicamycin response over DMSO baseline | activation, % at 10 µM | hit rate 0.34% among 330,000;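 active = at 10 µM dose, activation of 40% or more, normalized to positive control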;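 also: 100% = tunicamycin at 10 µg/mL and 0% = DMSO alone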
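measured by = luciferase luminescence | assay system = CHO-CHOP cells, stable luciferase reporter of PERK-eIF2a-CHOP signalling | amount = 500 reporter cells seeded per well | timing = 6 h compound exposure at 37 °C after overnight seeding | controls = positive tunicamycin 10 µg/mL, negative DMSO alone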
XBP1 UPR conf: confirmation of adaptive unfolded protein response (XBP1) activators; AID 485299; CHO-XBP1 IRE1-XBP1 luciferase reporter, luminescence; shares compounds with UPR XBP1 act; hit rate 63% among 1,000; activation, % at 20 µM;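 active = reporter signal at least 30% of the positive control's activation in two or more of four replicate wells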;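 also: plate controls were DMSO negative control for no effect and tunicamycin 10 µg/mL positive control for full effect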
Mdm2-MdmX conf: confirmation of human Mdm2/MdmX interaction inhibitors. hit rate 55% among 10,000. Mdm2-MdmX binding, luminescent assay. shares compounds with Mdm2 MdmX PPI. AID 489028. inhibition, % at 8 µM; in the data active = inhibition above about 40%
Full FLuc ctr: full-length luciferase inhibition in Mdm2/MdmX counter-screen; shares compounds with Mdm2 MdmX PPI; SaOS-2 full-length luciferase counterscreen, luminescence; inhibition, % at 8 µM; hit rate 77% among 6,200;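 active = mean inhibition at 8 µM reaching about 37%, which flags the compound as non-specific, limit read from the data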;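 also: p53-null SaOS-2 cells with luciferase driven by a doxycycline-inducible promoter; compound on cells about two nights before reading with doxycycline added after day one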
Starred values were filed as active, the others as inactive; . = no result given.

SMILES	Dynein transport	UPR XBP1 act	Mdm2 MdmX PPI	Mdm2 ligase inh	Beta2AR agonist	CHOP UPR activ	XBP1 UPR conf	Mdm2-MdmX conf	Full FLuc ctr
CCOC(=O)Nc1nc(-c2ccccc2)c(C(=O)c2ccccc2)s1	0.45	31*	61*	-15	8	0	12	51*	91*
Cc1ccccc1CN(C)C(=O)c1ccc2ccccc2n1	.	0	-4	.	-2	0	.	.	.
CC(C)(CO)NC(=O)C12CC3CC(CC(Br)(C3)C1)C2	0.15	-1	19	1	2	2	.	.	.
NC1=NC[C@@H](CC2CCCCC2)N1CCc1cc(C(F)(F)F)cc(C(F)(F)F)c1	.	49*	99*	.	3	1	55*	100*	51*
COc1ccc(NC(=O)c2cnn(-c3ccccc3)c2C)cc1	.	-6	-97	.	-8	1	.	.	.
Cc1cc2oc(=O)c(CC(=O)NCCCO)c(C)c2c2occ(C(C)(C)C)c12	.	5	23	.	13	2	.	.	.
Cc1c(Nc2cc(N3CCOCC3)c3nonc3c2[N+](=O)[O-])c(=O)n(-c2ccccc2)n1C	0.85	.	.	0	.	.	.	.	.
O=C(CN1C(=O)/C(=C/c2ccc(Cl)cc2)SC1=S)NC1C=CS(=O)(=O)C1 (stereo unspecified)	.	44*	15	.	2	2	3	.	.
O=C1CCC(C(=O)Nc2cccc(Br)c2)N1 (stereo unspecified)	.	-3	7	.	8	2	.	.	.
Cc1ccc2nsnc2c1NC(=O)c1ccc(-c2cc(Cl)ccc2Cl)o1	-0.67	96*	60*	-32	17	34	104*	23	.
CCCCCCCCCCn1ccc(=N)cc1	0.73	35*	85*	-50	15	18	24	90*	51*
CC(NS(=O)(=O)c1ccccc1Cl)C1CC2CCC1C2 (stereo unspecified)	.	1	-27	.	1	-1	.	.	.
COc1ccccc1-c1sc2cc3c(cc2c1-c1ccc(OCCN2CCCCC2)cc1)OCO3	.	35*	98*	.	38	6	36*	42*	39*
O=C(O)c1ccc(N=N/C(=N\Nc2ccc(C(=O)O)cc2)c2ccccc2)cc1	.	-4	5	.	4	4	.	.	.
CC(C)(C)C(=O)NC(=S)NNC(=O)c1sc2ccccc2c1Cl	-0.0057	35*	74*	.	8	20	31*	52*	37*
C[C@H](CO)N1C[C@H](C)[C@@H](CN(C)C(=O)NC2CCCCC2)Oc2c(NC(=O)Nc3ccc(C(F)(F)F)cc3)cccc2C1=O	.	3	28	.	2	4	.	.	.
CCC(Oc1ccc(Br)cc1Cl)C(=O)Nc1nnc(C2CC2)s1 (stereo unspecified)	.	-4	20	.	-3	1	.	.	.
O=c1c2ccccc2nc(CSc2nnnn2-c2ccccc2)n1-c1ccccc1Cl	-0.23	52*	68*	-10	-6	35	22	43*	64*
O=C(C[n+]1ccc(-c2cc(C(=O)Nc3cccc(C(F)(F)F)c3)c3ccccc3n2)cc1)c1cccc([N+](=O)[O-])c1	1.8	106*	34	-3	1	11	91*	.	.
COc1ccccc1CCNC(=O)c1ccc(NC(=O)CC2SC(N3CCCCC3)=NC2=O)cc1 (stereo unspecified)	.	-1	-17	.	4	-2	.	.	.
Cc1ccc(NC(=O)c2cc(S(=O)(=O)N(C)C)ccc2N2CCCC2)cc1F	.	39*	52*	.	2	13	64*	38	.
Nc1c(S(=O)(=O)c2cccs2)c2nc3ccccc3nc2n1Cc1ccccc1	0.17	2	32	-3	-1	0	.	.	.
CCN(CC)S(=O)(=O)c1ccc2c(c1)C(=NO)c1cc(S(=O)(=O)N(CC)CC)ccc1-2	0.12	52*	83*	-2	17	14	79*	68*	24
O=C(/C=C/c1cc([N+](=O)[O-])ccc1OC(F)F)Nc1cccc([N+](=O)[O-])c1	0.86	102*	75*	.	12	8	28*	23	.
COc1ccc(-c2nn(C)c(=O)c3ccccc23)cc1NC(=O)Cn1nc(C)c2ccccc2c1=O	0.81	56*	57*	-19	48*	0	82*	22	.
SMILES	Dynein transport	UPR XBP1 act	Mdm2 MdmX PPI	Mdm2 ligase inh	Beta2AR agonist	CHOP UPR activ	XBP1 UPR conf	Mdm2-MdmX conf	Full FLuc ctr
O=C(N/N=C/c1ccc[nH]1)c1ccccc1OCc1ccc(F)cc1	-0.24	1	-14	.	7	2	.	.	.
C=CCN1C(=O)N/C(=C/c2ccc(N3CCOCC3)o2)C1=O	-1.5	-4	42	4	.	28	.	.	.
Cc1ccc(CN2C(=O)C(=O)c3cc(C)ccc32)cc1	.	35*	67*	.	17	4	29*	-12	.
Cc1nc2ccc(S(=O)(=O)NCC(=O)NCCc3ccc(Cl)cc3)cc2s1	.	-2	0	.	4	-1	.	.	.
C[C@@H]1CC=C[C@H]2[C@H]1C(=O)N(Cc1ccccc1)[C@H]2c1ccoc1	-2.5	0	5	13	14	2	.	.	.
CCCCCCC(=O)NNC(=O)c1c(O)c2ccccc2n(CC)c1=O	-0.3	-2	5	6	10	-1	.	.	.
Cc1ccc(N=Cc2c(O)n(-c3ccc4c(c3)OCO4)c(=O)c3ccccc23)cc1	0.48	35*	69*	-14	-9	8	27*	42*	36*
COC(=O)c1ccc(COc2ccccc2/C=N/Nc2cccc(C(=O)O)c2)cc1	0.14	.	.	-9	2	.	.	.	.
CCOc1ccc(/C(C)=N/NC(=O)c2nnn(-c3nonc3N)c2-c2cccs2)cc1	.	15	-2	.	-1	2	.	.	.
CC(C)N(Cc1ccccc1)S(=O)(=O)c1ccc2c(c1)NC(=O)CO2	.	-4	16	.	2	-2	.	.	.
COc1ccc(OC)c(-c2nnc3n2N=C(c2ccc(OC)c(OC)c2)CS3)c1	.	37*	66*	.	12	0	42*	60*	79*
Cc1ccc2c(c1)C(=O)C(=O)N2Cc1ccc(Br)cc1	.	52*	66*	.	19	2	40*	63*	74*

Assay outcomes deposited in PubChem by several laboratories.
